Consider five compounds from ChEMBL document CHEMBL1909519, “L-Proline anchored multicomponent synthesis of novel pyrido[2,3-a]carbazoles; investigation of in vitro antimicrobial, antioxidant, cytotoxicity and structure activity relationship studies” (Eur J Med Chem, 2011).

Assay [1] concerns A549. Description: Cytotoxicity against human A549 cells up to 50 ug/ml after 48 hrs by SRB assay. Type of assay: functional, cell-based. Put shortly: (§1)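 Cells in RPMI-1640 with 10% heat-inactivated FBS, 1 mM NaHCO3, 2 mM L-glutamine, 37 °C, 5% CO2; seeded (B16F10 5 × 10⁴ cells/mL, others 1 × 10⁵ cells/mL), 24 h, then compounds in DMSO at 1.56–50 for 48 h, triplicate wells. TCA fixation, SRB staining 30 min, tris extraction, OD 520 nm; IC50 by linear regression, mean ± SD of three independent experiments; cisplatin positive control.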

For assay [2], the system named is SK-OV-3. As to the kind of experiment: Cytotoxicity against human SKOV3 cells up to 50 ug/ml after 48 hrs by SRB assay. The class given is functional, cell-based. Put shortly: as §1
In general terms: The SRB assay estimates cell density from bound dye.

Assay [3] relates to Candida albicans. As to the kind of experiment: Antifungal activity against Candida albicans after 48 hrs by agar disk diffusion assay. Type of assay: functional. An outline of the steps: (§2)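 Fungal isolates (PSG Hospital, Coimbatore) grown on Sabouraud dextrose agar; agar well diffusion with compounds in DMSO at 0 (control), 25, 50, 75, 100. DMSO negative control, fluconazole ([…]) positive control. Plates held 28 ± 2 °C for 48 h; zone of inhibition diameter recorded in mm.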

For assay [4], the system named is Klebsiella pneumoniae. As to the kind of experiment: Antibacterial activity against Klebsiella pneumoniae at 25 ug/ml after 24 hrs by agar disk diffusion assay. Conditions: read-out: DIZ. The class given is functional. Put shortly:
(§3)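 Gram-negative clinical isolates (PSG Hospital, Coimbatore) tested by agar well diffusion on nutrient agar. Compounds dissolved in DMSO at 0 (control), 25, 50, 75, 100; DMSO was the negative control and ciprofloxacin ([…]) the positive control. Incubation 37 ± 2 °C for 24 h, then inhibition zone diameter measured in mm.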
Background: Agar diffusion results depend on both activity and mobility in agar.

Assay [5] is described as follows: Cytotoxicity against human SK-MEL-12 cells up to 50 ug/ml after 48 hrs by SRB assay. Type of assay: functional, cell-based. Put shortly: as §1
The subject of assay [6] is Enterococcus faecalis. Description: Antibacterial activity against Enterococcus faecalis after 24 hrs by agar disk diffusion assay. The class given is functional. Put shortly:
(§4)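 Agar well diffusion on nutrient agar against Gram-positive clinical isolates (PSG Hospital, Coimbatore). Compounds in DMSO tested at 0 (control), 25, 50, 75, 100; DMSO as solvent and negative control; ciprofloxacin ([…]) as positive control. Plates incubated 37 ± 2 °C, 24 h; zone of inhibition diameter read in mm.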

In assay [7] the test system is Staphylococcus aureus. Description: Antibacterial activity against Staphylococcus aureus at 25 ug/ml after 24 hrs by agar disk diffusion assay. Conditions: read-out: DIZ. Type of assay: functional. An outline of the steps: as §4
The test system of assay [8] is HCT-15. As to the kind of experiment: Cytotoxicity against human HCT15 cells up to 50 ug/ml after 48 hrs by SRB assay. The class given is functional, cell-based. Put shortly: as §1
Assay [9] relates to B16-F10. Description: Cytotoxicity against mouse B16F10 cells up to 50 ug/ml after 48 hrs by SRB assay. The class given is functional, cell-based. An outline of the steps: as §1
In assay [10] the test system is Aspergillus niger. As to the kind of experiment: Antifungal activity against Aspergillus niger at 25 ug/ml after 48 hrs by agar disk diffusion assay. Type of assay: functional. Conditions: read-out: DIZ. An outline of the steps: as §2
Assay [11] concerns Escherichia coli. As to the kind of experiment: Antibacterial activity against Escherichia coli at 25 ug/ml after 24 hrs by agar disk diffusion assay. Type of assay: functional. Conditions: read-out: DIZ. An outline of the steps:
as §3

For assay [12], the system named is Staphylococcus aureus. As to the kind of experiment: Antibacterial activity against Staphylococcus aureus after 24 hrs by agar disk diffusion assay. The class given is functional. Put shortly:
as §4

The subject of assay [13] is Escherichia coli. Description: Antibacterial activity against Escherichia coli after 24 hrs by agar disk diffusion assay. Type of assay: functional. Put shortly:
as §3

The subject of assay [14] is Radical scavenging activity. Description: Antioxidant activity assessed as DPPH radical scavenging activity after 30 mins by micro plate reader. Type of assay: functional. An outline of the steps: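 DPPH assay: various compound concentrations brought to volume with ethanol, mixed with 0.1 mM ethanolic DPPH alongside vitamin C standard; shaken 30 min at 24 °C, absorbance read at 517 nm; concentration giving 50% decrease determined.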
(In general: Loss of DPPH colour is used to gauge radical scavenging.)

Assay [15] deals with Aspergillus niger. As to the kind of experiment: Antifungal activity against Aspergillus niger after 48 hrs by agar disk diffusion assay. Type of assay: functional. An outline of the steps:
as §2

In assay [16] the test system is Klebsiella pneumoniae. Description: Antibacterial activity against Klebsiella pneumoniae after 24 hrs by agar disk diffusion assay. The class given is functional. An outline of the steps: as §3
Assay [17] relates to Enterococcus faecalis. As to the kind of experiment: Antibacterial activity against Enterococcus faecalis at 25 ug/ml after 24 hrs by agar disk diffusion assay. The class given is functional. As to conditions: read-out: DIZ. An outline of the steps:
as §4

In assay [18] the test system is Candida albicans. Description: Antifungal activity against Candida albicans at 25 ug/ml after 48 hrs by agar disk diffusion assay. Type of assay: functional. Conditions: read-out: DIZ. Put shortly: as §2
The subject of assay [19] is SK-OV-3. As to the kind of experiment: Cytotoxicity against human SKOV3 cells after 48 hrs by SRB assay. The class given is functional, cell-based. Conditions: SK-OV-3, 48 h. An outline of the steps:
as §1

A short description of assay [20]: Cytotoxicity against human SK-MEL-12 cells after 48 hrs by SRB assay. The class given is functional, cell-based. An outline of the steps: as §1
In assay [21] the test system is A549. Description: Cytotoxicity against human A549 cells after 48 hrs by SRB assay. The class given is functional, cell-based. As to conditions: A549, 48 h. Put shortly: as §1
The subject of assay [22] is B16-F10. Description: Cytotoxicity against mouse B16F10 cells after 48 hrs by SRB assay. Conditions: B16-F10, 48 h. The class given is functional, cell-based. An outline of the steps: as §1
Assay [23] relates to Klebsiella pneumoniae. As to the kind of experiment: Antibacterial activity against Klebsiella pneumoniae at 50 ug/ml after 24 hrs by agar disk diffusion assay. Type of assay: functional. Conditions: read-out: DIZ. Put shortly: as §3
The subject of assay [24] is Escherichia coli. As to the kind of experiment: Antibacterial activity against Escherichia coli at 50 ug/ml after 24 hrs by agar disk diffusion assay. Type of assay: functional. As to conditions: read-out: DIZ. An outline of the steps: as §3
Assay [25] concerns Candida albicans. As to the kind of experiment: Antifungal activity against Candida albicans at 50 ug/ml after 48 hrs by agar disk diffusion assay. Type of assay: functional. As to conditions: read-out: DIZ. Put shortly:
as §2

For assay [26], the system named is Enterococcus faecalis. Description: Antibacterial activity against Enterococcus faecalis at 50 ug/ml after 24 hrs by agar disk diffusion assay. The class given is functional. Conditions: read-out: DIZ. An outline of the steps:
as §4

The subject of assay [27] is Staphylococcus aureus. As to the kind of experiment: Antibacterial activity against Staphylococcus aureus at 50 ug/ml after 24 hrs by agar disk diffusion assay. Type of assay: functional. Conditions: read-out: DIZ. Put shortly: as §4
In assay [28] the test system is Aspergillus niger. As to the kind of experiment: Antifungal activity against Aspergillus niger at 50 ug/ml after 48 hrs by agar disk diffusion assay. Type of assay: functional. As to conditions: read-out: DIZ. Put shortly:
as §2

The test system of assay [29] is A549. As to the kind of experiment: Ratio of cisplatin IC50 to compound IC50 for human A549 cells. The class given is functional.
Assay [30] relates to HCT-15. As to the kind of experiment: Cytotoxicity against human HCT15 cells after 48 hrs by SRB assay. As to conditions: HCT-15, 48 h. The class given is functional, cell-based. Put shortly:
as §1

Assay [31] relates to HCT-15. Description: Ratio of cisplatin IC50 to compound IC50 for human HCT15 cells. The class given is functional.
For another assay, the species on record is Homo sapiens. Description: Ratio of cisplatin IC50 to compound IC50 for human SK-MEL-12. Type of assay: functional.

The structures appear in SMILES notation. In brackets after ≈: the same amount, converted by molar mass.

The term IC50 denotes the concentration that gives 50% inhibition. The MIC is the smallest concentration in the dilution series that meets the test's criterion for growth inhibition. With `CCOC(=O)c1c(N)nc2c(c1-c1ccc(Br)cc1)CCc1c-2[nH]c2ccc(C)cc12`, the IC50 entry in the assay on A549 [1] was “Not Active”; in the assay on SK-OV-3 [2], “Not Active”; in assay [5], “Not Active”; with HCT-15 [8], “Not Active”; with B16-F10 [9], “Not Active”; in assay [14], 214.77 µg/mL (≈ 451 µM). Moreover, the MIC in the assay with Candida albicans [3] is > 100 µg/mL; in the assay with Enterococcus faecalis [6], 25 µg/mL (≈ 52.5 µM); with Staphylococcus aureus [12], 25 µg/mL (≈ 52.5 µM); against Escherichia coli [13], 25 µg/mL (≈ 52.5 µM); against Aspergillus niger [15], > 100 µg/mL; with Klebsiella pneumoniae [16], 25 µg/mL (≈ 52.5 µM). The zone of inhibition at 25 µg/mL in the assay with Klebsiella pneumoniae [4] was determined as 25 mm; with Staphylococcus aureus [7] it was 23 mm; in the assay on Aspergillus niger [10], 5 mm; with Escherichia coli [11], 21 mm; in the assay with Enterococcus faecalis [17], 22 mm; in the assay on Candida albicans [18], 7 mm.

Regarding `CCOC(=O)c1c(N)nc2c(c1-c1cc3ccccc3nc1Cl)CCc1c-2[nH]c2ccc(C)cc12`, the IC50 with SK-OV-3 [19] is 18.6 µg/mL (≈ 38.5 µM); in assay [20] it was 27.7 µg/mL (≈ 57.3 µM); with A549 [21] it was 17.6 µg/mL (≈ 36.5 µM); in the assay on HCT-15 [8], “Not Active”; in the assay with B16-F10 [22] it was 20.5 µg/mL (≈ 42.4 µM); in assay [14], 330.25 µg/mL (≈ 684 µM). Moreover, the MIC with Candida albicans [3] is > 100 µg/mL; against Enterococcus faecalis [6], 25 µg/mL (≈ 51.8 µM); against Staphylococcus aureus [12], 25 µg/mL (≈ 51.8 µM); against Escherichia coli [13] it was 25 µg/mL (≈ 51.8 µM); with Aspergillus niger [15], > 100 µg/mL; with Klebsiella pneumoniae [16], 25 µg/mL (≈ 51.8 µM). The zone of inhibition at 25 µg/mL in the assay on Klebsiella pneumoniae [4] turned out to be 26 mm; with Staphylococcus aureus [7] it was 25 mm; in the assay with Aspergillus niger [10], 7 mm; in the assay with Escherichia coli [11], 23 mm; in the assay on Enterococcus faecalis [17], 24 mm; in the assay on Candida albicans [18], 11 mm.

On to `O=C1O[C@H]([C@@H](O)CO)C(O)=C1O` [ASCORBIC ACID], for which the IC50 in assay [14] is 45.94 µg/mL (≈ 261 µM).

Consider `CCOC(=O)c1c(N)nc2c(c1-c1ccc(N(C)C)cc1)CCc1c-2[nH]c2ccc(C)cc12`, for which the zone of inhibition at 50 µg/mL in the assay with Klebsiella pneumoniae [23] was determined as 22 mm; in the assay on Escherichia coli [24], 19 mm; with Candida albicans [25], 5 mm; with Enterococcus faecalis [26] it was 18 mm; in the assay on Staphylococcus aureus [27], 21 mm; with Aspergillus niger [28] it was 7 mm. Also, the IC50 entry (with A549 [1]; in the assay with SK-OV-3 [2]; in assay [5]; in the assay with HCT-15 [8]; in the assay on B16-F10 [9]) was “Not Active” throughout. The MIC in the assay on Candida albicans [3] is > 100 µg/mL; against Enterococcus faecalis [6] it was 50 µg/mL (≈ 113 µM); against Staphylococcus aureus [12], 50 µg/mL (≈ 113 µM); with Escherichia coli [13], 50 µg/mL (≈ 113 µM); against Aspergillus niger [15], > 100 µg/mL; with Klebsiella pneumoniae [16] it was 50 µg/mL (≈ 113 µM).

For `Cc1ccc2[nH]c3c(c2c1)CCc1c-3nc(N)c(C#N)c1-c1cc2ccccc2nc1Cl`, the IC50 is 21.9 µg/mL (≈ 50.3 µM) with SK-OV-3 [19]; 4.48 µg/mL (≈ 10.3 µM) in assay [20]; 3.72 µg/mL (≈ 8.53 µM) in the assay with A549 [21]; 5.89 µg/mL (≈ 13.5 µM) with B16-F10 [22]; 4.43 µg/mL (≈ 10.2 µM) in the assay with HCT-15 [30]; 163.07 µg/mL (≈ 374 µM) in [14]. Besides, the MIC was > 100 µg/mL in the assay on Candida albicans [3]; 25 µg/mL (≈ 57.4 µM) in the assay with Enterococcus faecalis [6]; 25 µg/mL (≈ 57.4 µM) with Staphylococcus aureus [12]; 25 µg/mL (≈ 57.4 µM) in the assay with Escherichia coli [13]; > 100 µg/mL against Aspergillus niger [15]; 25 µg/mL (≈ 57.4 µM) against Klebsiella pneumoniae [16]. The zone of inhibition at 25 µg/mL in the assay on Klebsiella pneumoniae [4] amounted to 25 mm; in the assay on Staphylococcus aureus [7] it was 25 mm; in the assay on Aspergillus niger [10] it was 6 mm; with Escherichia coli [11], 23 mm; in the assay on Enterococcus faecalis [17], 24 mm; in the assay on Candida albicans [18] it was 10 mm. In addition, the “Ratio IC50” value in the assay on A549 [29] is 1.51; with HCT-15 [31], 1.79; in the assay listed under Homo sapiens, 2.32.
